Test results reported in ChEMBL document CHEMBL2029315 (Bioorg Med Chem Lett, 2012).
Calls of active or inactive are those of the source. The rule behind the calls is not given here.

Tests used:
U-937 [1] = assay: Induction of human U937 cells attachment at 0.1 to 1000 nM treated for 24 hrs measured after 60 hrs; format: functional, cell-based
How it was run: (§1)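 Floating and attached cells counted 60 hr after treatment, giving proliferation (total count) and attachment. Mean ± SEM of five independent experiments.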

[2] = biological target: T1, Protein kinase C epsilon type (Homo sapiens) (UniProt Q02156); assay: Modulation of PKCepsilon in human K562 cells assessed as […] after 24 hrs by Western blotting analysis; format: cell-based
T1 sequence (whole entry): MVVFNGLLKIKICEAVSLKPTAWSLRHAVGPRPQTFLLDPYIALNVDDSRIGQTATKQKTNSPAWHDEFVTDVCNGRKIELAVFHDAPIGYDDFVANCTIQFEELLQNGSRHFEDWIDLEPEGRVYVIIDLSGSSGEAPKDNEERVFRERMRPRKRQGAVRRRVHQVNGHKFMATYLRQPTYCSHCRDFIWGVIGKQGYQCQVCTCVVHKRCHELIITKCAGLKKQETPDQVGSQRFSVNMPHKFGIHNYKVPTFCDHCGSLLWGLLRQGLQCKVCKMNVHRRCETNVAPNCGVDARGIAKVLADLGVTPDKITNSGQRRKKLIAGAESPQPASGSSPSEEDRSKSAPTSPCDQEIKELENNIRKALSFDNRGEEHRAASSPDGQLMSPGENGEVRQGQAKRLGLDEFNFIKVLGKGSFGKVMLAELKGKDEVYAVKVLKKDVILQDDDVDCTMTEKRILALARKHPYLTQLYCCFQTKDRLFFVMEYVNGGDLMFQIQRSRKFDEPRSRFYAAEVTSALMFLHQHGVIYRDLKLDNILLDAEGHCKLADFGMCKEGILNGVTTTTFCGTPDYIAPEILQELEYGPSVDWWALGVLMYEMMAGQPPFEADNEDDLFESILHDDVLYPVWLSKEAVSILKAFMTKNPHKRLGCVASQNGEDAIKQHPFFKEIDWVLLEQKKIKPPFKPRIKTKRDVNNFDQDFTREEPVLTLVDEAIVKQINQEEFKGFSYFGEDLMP
How it was run: (§2)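 K562 cells (150,000 cells/ml) treated 24 hr after plating with a dose range for 24 hr. Total cell lysates analysed by Western blot for C1 domain-containing proteins, with actin as loading control. Representative of three independent experiments.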

U-937 [3] = assay: Antiproliferative activity against human U937 cells at 0.1 to 1000 nM after 60 hrs; format: functional, cell-based; how it was run: as §1
[4] = biological target: T2, Ras guanyl-releasing protein 3 (Homo sapiens) (UniProt Q8IV61); assay: Modulation of RASGRP3 in human K562 cells assessed as […] after 24 hrs by Western blotting analysis; format: cell-based; how it was run: as §2
T2 sequence (whole entry): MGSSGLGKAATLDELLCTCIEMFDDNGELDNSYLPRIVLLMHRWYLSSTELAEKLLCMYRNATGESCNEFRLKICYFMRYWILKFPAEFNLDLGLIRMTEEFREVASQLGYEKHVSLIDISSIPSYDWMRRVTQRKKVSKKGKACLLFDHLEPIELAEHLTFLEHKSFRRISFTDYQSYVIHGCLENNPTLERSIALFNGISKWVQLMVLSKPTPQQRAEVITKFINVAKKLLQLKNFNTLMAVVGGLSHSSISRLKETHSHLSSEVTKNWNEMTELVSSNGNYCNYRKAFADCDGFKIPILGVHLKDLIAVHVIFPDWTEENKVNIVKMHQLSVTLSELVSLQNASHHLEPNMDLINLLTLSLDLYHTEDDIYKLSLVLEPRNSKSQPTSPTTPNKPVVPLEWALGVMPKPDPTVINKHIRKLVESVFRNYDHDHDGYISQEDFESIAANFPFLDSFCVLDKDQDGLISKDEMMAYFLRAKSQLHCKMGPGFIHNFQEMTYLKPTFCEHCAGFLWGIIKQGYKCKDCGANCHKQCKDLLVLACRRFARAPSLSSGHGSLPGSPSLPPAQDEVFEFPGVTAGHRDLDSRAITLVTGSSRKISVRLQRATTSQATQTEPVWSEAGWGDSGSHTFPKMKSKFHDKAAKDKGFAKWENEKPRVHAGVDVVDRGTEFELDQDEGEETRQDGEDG

U-937 [5] = assay: Induction of human U937 cells attachment at 0.1 to 3000 nM treated for 24 hrs measured after 60 hrs; format: functional, cell-based
How it was run: (§3)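 U937 cells were seeded, then treated 24 h later across a concentration series. Floating and attached cells were counted separately 60 h after treatment, giving proliferation and attachment read-outs. Data are mean ± SEM of five independent experiments.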

K562 [6] = assay: Antiproliferative activity against human K562 cells after 60 hrs in presence of PMA; format: functional, cell-based
How it was run: (§4)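 K562 or MV4-11 cells were seeded, then exposed to compound 24 h later alongside 10 nM PMA. Total cell number was counted 60 h after treatment. Data are mean ± SEM of three independent experiments.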

K562 [7] = assay: Antiproliferative activity against human K562 cells after 60 hrs in presence of PMA
MV4-11 [8] = assay: Antiproliferative activity against human MV411 cells after 60 hrs in presence of PMA
K562 [9] = assay: Inhibition of PMA-induced human K562 cell attachment treated for 24 hrs measured after 60 hrs; format: functional, cell-based
K562 [10] = assay: Inhibition of bryostatin1-induced human K562 cell attachment treated for 24 hrs measured after 60 hrs; format: functional, cell-based
MV4-11 [11] = assay: Antiproliferative activity against human MV411 cells after 60 hrs in presence of PMA; format: functional, cell-based; how it was run: as §4
MV4-11 [12] = assay: Inhibition of bryostatin1-induced human MV411 cell attachment treated for 24 hrs measured after 60 hrs; format: functional, cell-based
MV4-11 [13] = assay: Inhibition of PMA-induced human MV411 cell attachment treated for 24 hrs measured after 60 hrs; format: functional, cell-based
U-937 [14] = assay: Antiproliferative activity against human U937 cells at 0.1 to 3000 nM after 60 hrs; format: functional, cell-based; how it was run: as §3
[15] = Binding affinity to PKC
[16] = biological target: Protein kinase C beta type (Homo sapiens) (UniProt P05771); assay: Modulation of PKCbeta in human K562 cells assessed as protein down-regulation after 24 hrs by Western blotting analysis; format: cell-based; how it was run: as §2
Chain of Protein kinase C beta type (Homo sapiens) (P05771 2-671 limits assumed): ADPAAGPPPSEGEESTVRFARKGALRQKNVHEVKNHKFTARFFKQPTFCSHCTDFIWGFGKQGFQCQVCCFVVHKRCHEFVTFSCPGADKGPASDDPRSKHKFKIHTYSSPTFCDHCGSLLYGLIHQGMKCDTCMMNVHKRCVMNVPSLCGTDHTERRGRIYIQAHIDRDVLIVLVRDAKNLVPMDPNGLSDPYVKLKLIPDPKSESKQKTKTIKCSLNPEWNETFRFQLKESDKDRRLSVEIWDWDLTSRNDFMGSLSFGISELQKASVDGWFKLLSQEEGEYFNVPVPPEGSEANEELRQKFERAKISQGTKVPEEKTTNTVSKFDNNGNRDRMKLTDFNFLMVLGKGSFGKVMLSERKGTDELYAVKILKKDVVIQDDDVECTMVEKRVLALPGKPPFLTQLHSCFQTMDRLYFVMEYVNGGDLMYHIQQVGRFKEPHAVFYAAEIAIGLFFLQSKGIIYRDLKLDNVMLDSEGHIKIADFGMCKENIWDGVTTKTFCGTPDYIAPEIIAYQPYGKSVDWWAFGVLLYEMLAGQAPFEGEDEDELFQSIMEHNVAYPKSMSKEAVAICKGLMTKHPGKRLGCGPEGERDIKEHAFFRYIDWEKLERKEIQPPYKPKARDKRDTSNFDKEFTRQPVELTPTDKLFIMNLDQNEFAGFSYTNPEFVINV

[17] = biological target: Protein kinase C delta type (Homo sapiens) (UniProt Q05655); assay: Modulation of PKCdelta in human K562 cells assessed as protein down-regulation after 24 hrs by Western blotting analysis; format: cell-based; how it was run: as §2
Chain of Protein kinase C delta type (Homo sapiens) (Q05655 whole entry, looked up): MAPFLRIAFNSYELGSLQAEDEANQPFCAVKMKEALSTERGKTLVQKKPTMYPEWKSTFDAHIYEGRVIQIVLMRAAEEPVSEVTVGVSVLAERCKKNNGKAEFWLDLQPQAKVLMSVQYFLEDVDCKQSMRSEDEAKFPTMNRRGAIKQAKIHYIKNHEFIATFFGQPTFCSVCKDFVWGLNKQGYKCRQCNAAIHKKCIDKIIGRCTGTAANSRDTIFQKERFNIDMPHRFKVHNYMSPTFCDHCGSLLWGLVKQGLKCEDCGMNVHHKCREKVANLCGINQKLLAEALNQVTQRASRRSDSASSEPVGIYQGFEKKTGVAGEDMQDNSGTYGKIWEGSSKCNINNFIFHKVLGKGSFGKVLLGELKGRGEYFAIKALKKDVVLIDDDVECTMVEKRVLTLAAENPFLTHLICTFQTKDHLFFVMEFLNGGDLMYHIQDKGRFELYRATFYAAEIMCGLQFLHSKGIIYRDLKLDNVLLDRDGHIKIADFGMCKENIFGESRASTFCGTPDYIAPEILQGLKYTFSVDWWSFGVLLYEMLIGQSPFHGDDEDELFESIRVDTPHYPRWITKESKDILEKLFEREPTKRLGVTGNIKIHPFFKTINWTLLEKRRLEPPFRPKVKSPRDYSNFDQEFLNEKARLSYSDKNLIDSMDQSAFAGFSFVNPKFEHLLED

U-937 [18] = assay: Inhibition of PMA-induced human U937 cell attachment treated for 24 hrs measured after 60 hrs; format: functional, cell-based; how it was run: as §1
U-937 [19] = assay: Inhibition of PMA-induced human U937 cells antiproliferation activity after 60 hrs; format: functional, cell-based; how it was run: as §1

Row | SMILES | Activity (U-937 [1]) | Activity [2] | Activity (U-937 [3]) | Activity [4] | Activity (U-937 [5]) | Activity (K562 [6]) | Activity (K562 [7]) | Activity (MV4-11 [8]) | inhibition (K562 [9]) | inhibition (K562 [10]) | Activity (MV4-11 [11]) | inhibition (MV4-11 [12]) | inhibition (MV4-11 [13]) | Activity (U-937 [14]) | Ki [15] [nM] | Activity [16] | Activity [17] | inhibition (U-937 [18]) | inhibition (U-937 [19])
1 | CCCCCCCCCCCCCC(=O)O[C@@H]1[C@@H](C)[C@@]2(O)[C@@H](C=C(CO)C[C@]3(O)C(=O)C(C)=C[C@@H]23)[C@@H]2C(C)(C)[C@]12OC(C)=O | Active | Active | Active | Active | – | – | – | – | – | – | – | – | – | – | – | – | – | – | –
2 | C=C1C[C@H]2C[C@@H]3O[C@@H](CC(=C)C3(C)C)C[C@@H](O)CC(=O)O[C@@H]([C@@H](C)O)C[C@@H]3C/C(=C\C(=O)OC)[C@H](OC(=O)/C=C/C=C/CCC)[C@@](O)(O3)C(C)(C)/C=C/[C@@H](C1)O2 | – | Active | – | Active | Active | Dose-dependent effect | Dose-dependent effect | Dose-dependent effect | inactive | Active | Dose-dependent effect | Active | inactive | Active | 1.08 | – | – | – | –
3 | CCC/C=C/C=C/C(=O)O[C@H]1/C(=C/C(=O)OC)C[C@H]2C[C@H]([C@@H](C)O)OC(=O)C[C@H](O)C[C@@H]3C[C@H](OC(C)=O)C(C)(C)[C@](O)(C[C@@H]4C/C(=C/C(=O)OC)C[C@H](/C=C/C(C)(C)[C@]1(O)O2)O4)O3 | – | inactive | – | inactive | – | – | – | – | – | – | – | – | – | – | – | Active | Active | Dose-dependent effect | Dose-dependent effect
